Published values of several laboratories.
Each line is one published result; the experiments were not run side by side.
Target: Testis-specific serine/threonine-protein kinase 1 (TSSK1B, Homo sapiens, UniProt Q9BXA7)
One construct used (Q9BXA7 1-367): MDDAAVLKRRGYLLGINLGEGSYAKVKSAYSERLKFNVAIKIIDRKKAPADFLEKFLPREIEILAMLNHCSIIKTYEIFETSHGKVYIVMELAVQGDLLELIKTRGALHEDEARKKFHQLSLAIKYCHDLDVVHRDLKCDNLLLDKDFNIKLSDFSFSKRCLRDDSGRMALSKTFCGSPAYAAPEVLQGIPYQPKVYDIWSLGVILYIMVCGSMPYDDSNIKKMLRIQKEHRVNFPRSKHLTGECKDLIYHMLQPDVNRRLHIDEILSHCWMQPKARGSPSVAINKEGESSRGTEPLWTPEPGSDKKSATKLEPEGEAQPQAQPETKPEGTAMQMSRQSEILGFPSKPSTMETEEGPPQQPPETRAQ

Cc1nn(C)cc1-c1nc2c(N3CCN(Cc4ccc(Cl)cc4)CC3)c(Cl)cnc2[nH]1  remaining binding (binding, competition with immobilised ligand; 1 µM): 100%
COc1ncccc1-c1cnn2ccc(N3CCN(C(=O)OC(C)C)CC3)nc12  remaining binding (binding, competition with immobilised ligand; 1 µM): 54%
Cn1cc(-c2cc(F)cc(N3CCn4c(cc5c4CCCC5)C3=O)c2CO)cc(Nc2ccc(N3CCN(C4COC4)CC3)cn2)c1=O  inhibition (enzyme activity, inhibitor; 0.1 µM): 9%
N#CC1(c2ccccn2)CCN(Cc2cc(C(=O)O)c(=O)n3ccccc23)CC1  remaining binding (cell-free assay, competition with immobilised ligand; 1 µM): 74%
Nc1ncc(-c2nc(N3CCOCC3)nc(N3CCOCC3)n2)c(C(F)F)n1  remaining binding (binding, competition with immobilised ligand; 10 µM): 100%
O=c1[nH]c2ccccc2n1C1CCN(Cc2ccc(-c3[nH]c4cc5ncnc5cc4nc3-c3ccccc3)cc2)CC1  remaining signal (cell-free assay; 0.5 µM): 96.5%
COc1cc(Nc2ncc(F)c(Nc3ccc4c(n3)NC(=O)C(C)(C)O4)n2)cc(OC)c1OC  inhibition (binding; 10 µM): 97%
Cn1cncc1[C@@](O)(COc1ccc(C#N)cc1-c1ccc(OC(F)(F)F)cc1)c1ccc(C#N)cc1  remaining binding (cell-free assay, competition with immobilised ligand; 1 µM): 70%
Cn1cc(-c2cccc(N3CCc4c(sc5c4CC(C)(C)C5)C3=O)c2CO)cc(Nc2ccncn2)c1=O  inhibition (enzyme activity, inhibitor; 1 µM): 5%
CC(C)(C)c1cc(C=C(C#N)C#N)cc(Br)c1O  remaining activity (enzyme activity, inhibitor; 0.5 µM): 95.6%
